Data taken from publication PMC11212574 (Emerging Microbes & Infections, 2024).

How the values were obtained:
Format in all cases: cell-based
[1] = tested on: EV-A71; test: Virus titration; conditions: RD cells, peptide 25 μM for 2 h, EV-A71 MOI 0.1 for 24 h (Fig S8G)
How it was run: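 RD cells were pretreated 2 h with the test peptide, then infected with EV-A71. Supernatants were serially diluted 10-fold and added in quintuplicate to RD cells seeded 24 h earlier. TCID50 was calculated by the Kärber method after 120 h of infection.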

[2] = tested on: RD cells; test: CCK-8 assay; conditions: peptide treatment for 2 days, CCK-8 (Fig S7B)
How it was run: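 RD cells were seeded at 1 × 10^4/well and held 1 day at 5% CO2. They were then exposed to the test peptide for 2 days. CCK-8 reagent was added with medium and incubated 1 h at 37°C, and OD was read at 450 nm.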

[3] = tested on: Hsp27/hnRNP A1 relocalization; conditions: for redistribution of Hsp27 and hnRNP A1 in EV-A71-infected RD cells: peptide 25 μM for 2 h, then EV-A71 MOI 40 for 6 h (Fig 7C-E, S7C-E)
How it was run: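 RD cells on coverslips were pretreated 2 h with the test compound, then infected with EV-A71 at MOI 40 for 6 h. Cells were fixed in 4% paraformaldehyde for 20 min, permeabilised in 0.5% Triton X-100 for 15 min and blocked in 5% BSA for 2 h. They were stained with anti-Hsp27/anti-hnRNP A1 and Alexa Fluor 488/594 secondaries, with DAPI or Hoechst nuclei, and imaged by confocal. M1 coefficient gave overlap with nuclear stain.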

[4] = tested on: EV-A71 VP1; test: EV-A71 VP1 protein level by western blot with densitometry; conditions: RD cells, peptide for 2 h, EV-A71 MOI 1 for 9 h (Fig S8E)
How it was run: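 RD cells were pretreated 2 h with the test peptide, then infected with EV-A71 (SHZH98 strain). Lysis was in NP-40 buffer, with protein measured by Bradford assay. 20 μg protein was run on 12% SDS-PAGE and transferred to PVDF. HRP secondary antibodies were applied for 1 h, with chemiluminescent detection. VP1 bands were quantified by densitometry against the respective untreated control.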

[5] = tested on: Hsp27 nuclear translocation / hnRNP A1 cytosol translocation; test: Nuclear/cytosol fraction assay upon EV-A71 infection; conditions: 0, 2, 4, 8 µM for 2 h, then EV-A71 MOI 10 for 6 h, RD cells (Fig 1C)
How it was run: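 RD cells were pretreated 2 h with the test compound (0–8 µM), then infected with EV-A71 at MOI 10 for 6 h. Cells were PBS-washed, scraped and pelleted. Cytoplasmic extract was taken on ice as the supernatant after 16,000 xg for 5 min. Nuclear extract was the supernatant after 16,000 xg for 10 min at 4°C. Both were analysed by western blot, with Lamin B1 as nuclear and GAPDH as cytosolic control.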

[6] = tested on: Hsp27 phosphorylation; test: Western blot of Hsp27 phosphorylation; conditions: SB203580 0.25-8 µM for 2 h, then EV-A71 MOI 10 for 6 h, RD cells (Fig 1A)
How it was run: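 RD cells were pre-treated 2 h with test peptide or small-molecule test compound (0–8 µM), then infected with EV-A71 at MOI 10 for 6 h. Cells were lysed in NP-40 buffer, assayed by Bradford, and 20 μg protein was run on 12% SDS-PAGE/PVDF. Blots were probed with phospho-Ser15/78/82 Hsp27 antibodies and HRP secondaries (1 h) and read by chemiluminescence. Loading controls were GAPDH for the compound and β-actin for peptides; peptide blots were quantified by densitometry.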

[7] = tested on: EV-A71; test: Viral RNA by RT-qPCR; conditions: HEK 293T cells, 8 μM SB203580 2 h before EV-A71 infection for 9 h (Fig 6C)

Molecule | effect on viral titre (in words) [1] | CC50 (in words) [2] | redistribution of Hsp27 and hnRNP A1 in EV-A71-infected RD cells [3] | effect on VP1 level (in words) [4] | cytosol translocation of hnRNP A1 (nuclear/cytosol fraction) [5] | nuclear translocation of Hsp27 (nuclear/cytosol fraction) [5] | Hsp27 phosphorylation level at Ser15 and Ser82 [6] | effect on viral RNA level in Hsp27 S78A- and Hsp27 S78D-expressing cells [7] | nuclear Hsp27 level upon EV-A71 infection ([3]; 2 µM for 2 h, then EV-A71 MOI 40 for 6 h, RD cells (Fig 1B)) | nuclear relocation of Hsp27 upon EV-A71 infection ([3]; 4 µM for 2 h, then EV-A71 MOI 40 for 6 h, RD cells (Fig 1B))
RKKRRQRRR-AYSRAAAAQLSS [S78-3A] | only mildly decreased | high CC50 | partially suppressed | – | – | – | – | – | – | –
RKKRRQRRR-YSREANQPKPSPKRESGEE [NC] | – | high CC50 | did not affect | no effect | – | – | – | – | – | –
C[S+]([O-])c1ccc(-c2nc(-c3ccncc3)c(-c3ccc(F)cc3)[nH]2)cc1 (stereo not drawn) [SB203580] | – | – | – | – | inhibited the cytosol translocation of hnRNP A1 in a dose-dependent manner | suppress the nuclear translocation of Hsp27 in a dose-dependent manner | slightly decreased | no obvious effects | markedly reduced nuclear Hsp27 level | further blocked to an invisible level
